The target in the experiment is Phosphodiesterase 7 (Homo sapiens, UniProt Q13946+Q9NP56). Put plainly: Inhibition of PDE7 catalytic domain (unknown origin) using [3H]-cAMP as substrate after 1 hr by scintillation proximity assay. In kind it is protein assay. In short, it runs like this:
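Test compounds were dissolved in DMSO (10 mM stock) and run as a dilution series. It was stirred 1 h at room temperature, stopped with PDE SPA beads, settled 20 min and counted. Assays were run in triplicate, and IC50 was calculated.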
For the compound `Cc1nc(SCc2ccc(-c3ccccc3-c3nn[nH]n3)cc2)c2ccccc2n1`, the concentration for half-maximal inhibition (IC50) was found to be 11 µM.

As to `CC(C)c1nc(SCc2ccc(-c3ccccc3C(=O)O)cc2)c2ccccc2n1`, the half-maximal inhibitory concentration (IC50) amounted to 44 µM.

In turn, `CC(C)c1nc(SCc2ccc(-c3cccc(C(=O)O)c3)cc2)c2ccccc2n1` came in with an IC50 of 0.85 µM.

`CC(C)c1nc(SCc2ccc(-c3ccc(C(=O)O)cc3)cc2)c2ccccc2n1` gave a 50% inhibitory concentration (IC50) of 0.93 µM.

Compound `Clc1ccc(-c2nc(SCc3ccc(-c4ccccc4-c4nnn[nH]4)cc3)c3ccccc3n2)cc1` yielded a half-inhibitory concentration (IC50) of 12 µM.

Take `Brc1cc(Br)c2c(SCc3ccc(-c4cccc(-c5nnn[nH]5)c4)cc3)nc(CCc3ccccc3)nc2c1`: the 50% inhibitory concentration (IC50) is over 100 µM.

On to `COc1cc2c(SCc3ccc(-c4ccccc4-c4nnn[nH]4)cc3)nc(CCc3ccccc3)nc2c(OC)c1OC`, for which the concentration for half-maximal inhibition (IC50) amounted to 3.6 µM.

The compound `N#Cc1ccccc1-c1ccc(CSc2ncnc3ccccc23)cc1` displayed a half-maximal inhibitory concentration (IC50) of over 100 µM.

The compound `Cc1nc(SCc2ccc(-c3ccccc3C#N)cc2)c2ccccc2n1` displayed a 50% inhibitory concentration (IC50) of over 100 µM.

`N#Cc1ccccc1-c1ccc(CSc2nc(C(Cl)(Cl)Cl)nc3ccccc23)cc1` came in with an IC50 of over 100 µM.

`CC(C)c1nc(SCc2ccc(-c3ccccc3C#N)cc2)c2ccccc2n1` gave a half-maximal inhibitory concentration (IC50) of over 100 µM.

Regarding `N#Cc1ccccc1-c1ccc(CSc2nc(SCc3ccccc3)nc3ccccc23)cc1`, the 50% inhibitory concentration (IC50) result is “ND(Insoluble)”.

Compound `N#Cc1ccccc1-c1ccc(CSc2nc(SCc3ccc(F)cc3)nc3ccccc23)cc1` yielded an IC50 of over 100 µM.

Compound `N#Cc1ccccc1-c1ccc(CSc2nc(SCc3ccc([N+](=O)[O-])cc3)nc3ccccc23)cc1` yielded a half-inhibitory concentration (IC50) of over 100 µM.

As for `COC(=O)c1ccccc1-c1ccc(CSc2nc(C(C)C)nc3ccccc23)cc1`, the IC50 was over 100 µM.

With `COC(=O)c1cccc(-c2ccc(CSc3nc(C(C)C)nc4ccccc34)cc2)c1`, the IC50 was over 100 µM.

For the compound `COC(=O)c1ccc(-c2ccc(CSc3nc(C(C)C)nc4ccccc34)cc2)cc1`, the IC50 was determined as 33 µM.

The compound `c1ccc(CSc2nc(SCc3ccc(-c4ccccc4-c4nnn[nH]4)cc3)c3ccccc3n2)cc1` had an IC50 of 7.1 µM.

In turn, `Fc1ccc(CSc2nc(SCc3ccc(-c4ccccc4-c4nnn[nH]4)cc3)c3ccccc3n2)cc1` displayed an IC50 of 6.8 µM. This IC50 and that of the compound before are within 1.5-fold of each other.

The compound `O=[N+]([O-])c1ccc(CSc2nc(SCc3ccc(-c4ccccc4-c4nnn[nH]4)cc3)c3ccccc3n2)cc1` came in with an IC50 of 4.9 µM. This IC50 and that of the compound before are within 1.5-fold of each other.

Regarding `COc1cccc(CSc2nc(SCc3ccc(-c4ccccc4-c4nnn[nH]4)cc3)c3ccccc3n2)c1`, the IC50 turned out to be 3.3 µM. This IC50 and that of the compound before are within 1.5-fold of each other.

In the case of `c1ccc(-c2nnn[nH]2)c(-c2ccc(CSc3nc(SCc4ccc(-c5ccccc5-c5nnn[nH]5)cc4)c4ccccc4n3)cc2)c1`, the IC50 entry is listed as “ND(Insoluble)”.

`c1cc(-c2ccc(CSc3ncnc4ccccc34)cc2)cc(-c2nnn[nH]2)c1` gave a concentration for half-maximal inhibition (IC50) of 8.2 µM.

With `c1ccc2c(SCc3ccc(-c4ccc(-c5nnn[nH]5)cc4)cc3)ncnc2c1`, the IC50 stood at 7.2 µM.

For `Cc1nc(SCc2ccc(-c3cccc(-c4nnn[nH]4)c3)cc2)c2ccccc2n1`, the IC50 worked out at 2.5 µM.

`Cc1nc(SCc2ccc(-c3ccc(-c4nnn[nH]4)cc3)cc2)c2ccccc2n1` gave an IC50 of 8 µM.

As for `ClC(Cl)(Cl)c1nc(SCc2ccc(-c3ccccc3-c3nnn[nH]3)cc2)c2ccccc2n1`, the IC50 turned out to be 2.6 µM.

Regarding `CC(C)c1nc(SCc2ccc(-c3cccc(-c4nnn[nH]4)c3)cc2)c2ccccc2n1`, the IC50 came to 0.89 µM. This IC50 lies about 2.9-fold lower than the previous one.

`CC(C)c1nc(SCc2ccc(-c3ccccc3-c3nn[nH]n3)cc2)c2ccccc2n1` registered an IC50 of 0.77 µM.

(Values after ChEMBL document CHEMBL2346541, “Synthesis and evaluation of quinazoline derivatives as phosphodiesterase 7 inhibitors” (Bioorg Med Chem, 2013).)
